Source: PubChem BioAssay (several laboratories)
HTR1E agonist: activates the human 5-HT1E serotonin receptor | CHO 5-HT1E Ga15 NFAT-bla reporter, FRET; 0% DMSO wells, 100% control agonist wells | actives 0.69% (n = 65,000) | activation, % at 6 µM;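 active means activation above a set limit, the screen-wide mean activation plus 3 SD, cut at about 8.5% in these data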;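 further: 100% = positive control agonist at 1 µM giving full maximal response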
E coli RNAP: inhibitors of Escherichia coli RNA polymerase. inhibition, %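 (tested at 10 µM)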. E. coli RNA polymerase, fluorescence transcription assay. actives 0.2% (n = 62,000); in the data active means inhibition above about 20%;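 further: 0% = enzyme without compound and 100% = no enzyme blank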
S1P3 ag: agonists of human S1P3 receptor; Q99500; S1P3 NFAT-BLA reporter cells, agonism, FRET ratio; relative to 1 µM S1P, basal subtracted; activation, % at 4.5 µM; actives 0.1% (n = 60,000); AID 373;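 active means activation above the screen-wide mean plus 3 SD, cut at about 4.5% in these data, passing the limit was not always enough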
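Assay system: stable CHO line with human S1P3, Gα16, NFAT-BLA reporter; Detection: FRET β-lactamase substrate fluorescence, excitation 405 nm, 460/535 nm emission ratio, background-subtracted; Read-out: percent activation versus median 1 µM S1P response, basal-subtracted, per plate; Incubation: cells plated overnight, compound 4 h 37 °C, substrate 2 h RT.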
5HT1E antag: antagonists of human 5-HT1E serotonin receptor; CHO 5-HT1E Ga15 NFAT-bla reporter, FRET, antagonist; P28566; actives 0.99% (n = 65,000); inhibition, % at 6 µM;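 active means inhibition above a set limit, the mean inhibition across every tested compound plus 3 SD, cut at about 29% in these data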;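 further: signal is the 460 over 535 nm emission ratio of beta-lactamase substrate; 0% = agonist plus DMSO wells and 100% = wells without agonist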
5-HT1A blocker: 5-HT1a (human) receptor antagonism; P08908; CHO 5-HT1a Ga15 NFAT-bla reporter, antagonist mode; inhibition, % at 10 µM; actives 0.68% (n = 62,000);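 active means inhibition above the mean of all tested compounds plus 3 SD, cut at about 43% in these data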;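 further: receptor stimulated by 5-CT agonist at 100 nM near EC80; beta-lactamase reporter measured by ratiometric fluorescence of a cleavable substrate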
HTR1A agonist: 5-HT1a (human) receptor agonism. actives 0.56% (n = 65,000). activation, % at 10 µM. CHO 5-HT1a Ga15 NFAT-bla reporter, FRET ratio; 0% basal, 100% maximal reference agonist;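 active means activation above the screen-wide mean activation plus 3 SD, cut at about 19% in these data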;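 further: 0% = DMSO wells and 100% = 5-CT at EC100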
Active calls of the source: *. Most compounds without a hit are left out; they make up all but 2.6% or so of the library.

Results for CCn1c2ccccc2c2nc3cc(OC)c(OC)cc3nc21 ?
HTR1E agonist: 1.9; E coli RNAP: -9.7; S1P3 ag: 0.9; 5HT1E antag: 45.2*; 5-HT1A blocker: 6.6; HTR1A agonist: 4.7

How did O=C(NCCc1c[nH]c2ccccc12)c1ccc(S(=O)(=O)NCc2ccco2)cc1 do in these assays?
HTR1E agonist: 12.8*; E coli RNAP: 7.3; 5HT1E antag: 10.1; 5-HT1A blocker: 7.4; HTR1A agonist: 1.4

Results for OCCNc1nc(N2CCN(Cc3ccccc3)CC2)nc2ccccc12 ?
HTR1E agonist: -1.2; E coli RNAP: 7.5; S1P3 ag: 0.5; 5HT1E antag: -18.0; 5-HT1A blocker: -16.0; HTR1A agonist: -2.2

How did CCN1CCN(c2ncnc3c2oc2nc(C(C)C)c4c(c23)CCC4)CC1 do in these assays?
HTR1E agonist: 1.6; E coli RNAP: 0.1; S1P3 ag: -0.9; 5HT1E antag: -6.4; 5-HT1A blocker: -19.2; HTR1A agonist: -1.2

How did CC1CCN(CCCNC(=O)CN2CCN(Cc3ccc(Cl)cc3)C2=O)CC1 do in these assays?
HTR1E agonist: 1.2; E coli RNAP: 4.2; S1P3 ag: -0.9; 5HT1E antag: 31.1*; 5-HT1A blocker: -2.3; HTR1A agonist: -1.7

Results for COC(=O)c1c(C)oc2ccc(OC(=O)c3cccs3)cc12 ?
HTR1E agonist: -0.3; E coli RNAP: 7.3; S1P3 ag: -1.3; 5HT1E antag: -7.2; 5-HT1A blocker: -2.7; HTR1A agonist: 2.5

Results for COc1cc(NS(=O)(=O)c2ccc(C)cc2)c2ncccc2c1 ?
HTR1E agonist: 1.5; E coli RNAP: 4.0; S1P3 ag: 0.2; 5HT1E antag: 66.5*; 5-HT1A blocker: 67.3*; HTR1A agonist: 0.1

What do the screens show for `COc1ccccc1N1CCN(C(=O)CSc2ncccc2-c2nc3ccccc3[nH]2)CC1`?
HTR1E agonist: 21.8*; E coli RNAP: -1.9; 5HT1E antag: -1.9; 5-HT1A blocker: 14.4; HTR1A agonist: 5.1

What do the screens show for `Cc1ccc(C)c(N2CCN(C(=O)COc3cc(=O)n(C)c4ccccc34)CC2)c1`?
HTR1E agonist: -0.3; E coli RNAP: -6.4; S1P3 ag: -1.5; 5HT1E antag: 10.7; 5-HT1A blocker: 7.8; HTR1A agonist: -0.9

How did COC(=O)C1=C(C)Nc2ccc(C)cc2S1 do in these assays?
HTR1E agonist: 0.6; E coli RNAP: 7.7; S1P3 ag: 0.1; 5HT1E antag: -9.6; 5-HT1A blocker: -7.7; HTR1A agonist: -3.3

How did CCCOc1ccc2nc(NC(=O)OC)[nH]c2c1 do in these assays?
HTR1E agonist: -0.1; E coli RNAP: 4.8; S1P3 ag: -3.6; 5HT1E antag: 73.2*; HTR1A agonist: -1.5

How did CCCn1c(SCC(=O)Nc2nc3c(s2)CCCC3)nc2c1c(=O)n(C)c(=O)n2C do in these assays?
HTR1E agonist: -0.4; E coli RNAP: 55.3*; S1P3 ag: -1.2; 5HT1E antag: 5.3; 5-HT1A blocker: 3.9; HTR1A agonist: -0.6

What do the screens show for `Cc1cc(NC(=O)CCS(=O)(=O)c2nc(-c3ccccc3)cc(C(F)(F)F)n2)no1`?
HTR1E agonist: 0.3; E coli RNAP: -6.9; S1P3 ag: -1.0; 5HT1E antag: 40.0*; 5-HT1A blocker: 61.0*; HTR1A agonist: 1.4

Results for CCCn1c(SCC(=O)Nc2nnc(CC)s2)nc2c1c(=O)n(C)c(=O)n2C ?
HTR1E agonist: -0.1; E coli RNAP: 0.2; S1P3 ag: 0.5; 5HT1E antag: -3.6; 5-HT1A blocker: -3.6; HTR1A agonist: -0.9

How did CC1CN(c2nc3ccccc3nc2C(C#N)C(=O)NC2CCCCC2)CC(C)O1 (centres undefined) do in these assays?
HTR1E agonist: -0.7; E coli RNAP: 3.5; S1P3 ag: -0.8; 5HT1E antag: -2.2; 5-HT1A blocker: 7.0; HTR1A agonist: -1.2

Results for CCOc1ncccc1C(=O)Nc1ccccc1C(=O)NCc1ccc2c(c1)OCO2 ?
HTR1E agonist: 0.2; E coli RNAP: 5.6; S1P3 ag: 0.2; 5HT1E antag: 22.6; 5-HT1A blocker: 11.6; HTR1A agonist: -0.4

How did CC(CCc1ccccc1)NCc1ccncc1 (centres undefined) do in these assays?
HTR1E agonist: 0.0; E coli RNAP: 14.7; S1P3 ag: -0.7; 5HT1E antag: -1.7; 5-HT1A blocker: 3.7; HTR1A agonist: -2.6

Results for CCCCn1c(O)c(C=NCCCN(C)C)c(=O)[nH]c1=O ?
HTR1E agonist: -0.9; E coli RNAP: 6.2; S1P3 ag: -3.2; 5HT1E antag: -1.5; HTR1A agonist: 7.4

What do the screens show for `Cc1cc(C)n(-c2nc(NCCCO)c3c4c(sc3n2)CCCC4)n1`?
HTR1E agonist: 0.7; E coli RNAP: -8.2; S1P3 ag: 41.1*; 5HT1E antag: 10.6; 5-HT1A blocker: -17.9; HTR1A agonist: 9.9

What do the screens show for `O=S1(=O)CCC(S(=O)(=O)N2CCCCCC2)C1` (centres undefined)?
HTR1E agonist: -0.3; E coli RNAP: 0.3; 5HT1E antag: -7.1; 5-HT1A blocker: 1.0; HTR1A agonist: -1.2

How did CCOc1cc(S(=O)(=O)Nc2ccc(Cl)cn2)ccc1F do in these assays?
HTR1E agonist: -1.3; E coli RNAP: 7.0; S1P3 ag: -0.2; 5HT1E antag: 5.4; 5-HT1A blocker: -2.5; HTR1A agonist: 1.0

How did COc1ccc(C2N(c3ccc(F)cc3)C(=O)C3CCCN32)cc1 (centres undefined) do in these assays?
HTR1E agonist: 0.2; E coli RNAP: 6.0; S1P3 ag: -1.5; 5HT1E antag: 87.8*; 5-HT1A blocker: 15.5; HTR1A agonist: -6.1

Results for CCOc1cc(S(=O)(=O)NCC2OCCc3ccccc32)c(OCC)cc1-n1cnnn1 (centres undefined) ?
HTR1E agonist: 0.4; E coli RNAP: 4.5; S1P3 ag: -0.9; 5HT1E antag: 4.3; 5-HT1A blocker: -5.8; HTR1A agonist: 5.4

What do the screens show for `CCCCn1c(=O)[nH]c(=O)c2c1nc(-c1ccncc1)n2CCOC`?
HTR1E agonist: 0.0; E coli RNAP: 5.9; S1P3 ag: 0.4; 5HT1E antag: -6.1; 5-HT1A blocker: -1.5; HTR1A agonist: 269.9*

How did O=C(O)c1c[nH]ccc1=O do in these assays?
HTR1E agonist: -0.4; E coli RNAP: 4.1; S1P3 ag: -0.8; 5HT1E antag: -6.9; 5-HT1A blocker: -4.6; HTR1A agonist: -0.9

How did COc1cc(NC(=O)c2ccco2)c(OC)cc1NC(=O)CCC(=O)Nc1cc(C)cc(C)c1 do in these assays?
HTR1E agonist: 1.6; E coli RNAP: 14.6; S1P3 ag: -1.4; 5HT1E antag: -6.9; 5-HT1A blocker: 11.0; HTR1A agonist: -1.6

Results for CCOC(=O)c1c(C)[nH]c(C(=O)COC(=O)C2CC(=O)N(Cc3ccccc3)C2)c1C (centres undefined) ?
HTR1E agonist: -0.6; E coli RNAP: 7.3; S1P3 ag: 0.4; 5HT1E antag: -6.3; 5-HT1A blocker: -6.3; HTR1A agonist: -1.4
